Active and inactive are the calls of the source. The rule behind the calls is not given here.
Assays:
Curvularia lunata = assay: Antifungal activity against Cochliobolus lunatus strain MUCL 38696 at 100 uM by growth based assay; type: functional, organism-based
Outline: (§1)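 Mycelial discs cut from 5-day-old cultures were placed centrally on MEA (Blakeslee's formula) agar plates containing inhibitor at 0.1 mM final concentration or solvent control. Plates were incubated at 28°C and growth was scored daily. Radial growth rate (RGR) and initial growth inhibition (IGI) were derived and expressed as percent of the matching solvent control. Each compound was tested in triplicate.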

Aspergillus niger = assay: Antifungal activity against Aspergillus niger N402 cspA1 at 100 uM by growth based assay; type: functional; outline: as §1
Pleurotus ostreatus = assay: Antifungal activity against Pleurotus ostreatus Plo5 at 100 uM by growth based assay; type: functional; outline: as §1

Compound	inhibition (Curvularia lunata)	further results
O=C(O)c1ccc(F)cc1	inactive	
O=C(O)c1ncc(N2CCCC2)cc1Cl	inactive	
O=C(O)c1ccc(N2CCCC2)cc1Cl	inactive	inhibition (Aspergillus niger): Active
O=C(O)c1ccc(N2CCCCC2)cc1Cl	inactive	
O=C(O)c1ccc(-n2cccc2)cc1	Active	inhibition (Pleurotus ostreatus): inactive; inhibition (Aspergillus niger): Active
Cc1cc(C(=O)O)ccc1-n1c(C)ccc1C	inactive	
O=C(O)c1ccc(N2CCCC2)nc1	inactive	
Cc1cc(C)n(-c2ccc(S(=O)(=O)O)cc2)n1	inactive	
O=C(O)c1ccc(N2CCCC2)cc1	inactive	
O=C(O)c1ccc(C2CCCCC2)cc1	inactive	
CC(=O)c1cc(C)n(-c2ccc(C(=O)O)cc2)c1C	inactive	
Cc1cc(C)n(-c2ccc(C(=O)O)cc2)n1	inactive	
O=S(=O)(O)c1cc[n+](-c2ccc(Cl)cc2)cc1	inactive	
O=C(O)c1ccc(-c2ccsc2)cc1	Active	inhibition at 100 µM (Pleurotus ostreatus): 75%
O=C(O)c1ccc2ccccc2c1	inactive	
Cn1ccc(-c2ccc(C(=O)O)cc2)n1	inactive	

Compound	inhibition (Curvularia lunata)	further results
O=C(O)c1ccc(-c2ccc(Cl)cc2)cc1		inhibition (Aspergillus niger): inactive
Cc1ccn(-c2ccc(C(=O)O)c(Cl)c2)n1	inactive	
O=C(O)c1ccc(-c2cccc(F)c2)cc1	Active	inhibition (Aspergillus niger): Active
O=C(O)c1ccc(-c2ccc(Cl)c(Cl)c2)cc1		inhibition (Aspergillus niger): inactive
Cc1ccc(C)n1-c1ccc(C(=O)O)cc1	inactive	
O=C(O)c1ccc(-c2ccc(Cl)c(F)c2)cc1	Active	inhibition at 100 µM (Pleurotus ostreatus): 75%; inhibition at 100 µM (Aspergillus niger): 30%
CC1CCN(c2ccc(C(=O)O)cc2)CC1	Active	
Cc1cc(C(=O)O)ccc1-n1cccc1		inhibition (Pleurotus ostreatus): inactive
O=C(O)c1ccc(C(=O)O)cc1	inactive	
O=C(O)c1ccc(-c2ccc(F)cc2)cc1	Active	inhibition at 100 µM (Pleurotus ostreatus): 75%; inhibition (Aspergillus niger): Active
Cc1cc(C=O)c(C)n1-c1ccc(C(=O)O)cc1	inactive	
O=C(O)c1ccc(-c2cccs2)cc1	Active	inhibition (Pleurotus ostreatus): Active; inhibition (Aspergillus niger): Active
O=C(O)c1ccc(N2CCCC2=O)cc1	inactive	
O=C(O)c1ccc(-c2cc(F)c(F)cc2F)cc1	Active	inhibition (Aspergillus niger): Active
O=C(O)c1ccc(-c2ccc(C(=O)O)cc2)cc1	inactive	
O=C(O)c1ccc(CN2CCCC2)cc1	inactive	
